As usually defined, the IC50 is the concentration needed to halve the response being measured.

Here are results for seven compounds from ChEMBL document CHEMBL1146920, “3-[5-(4,5-dihydro-1H-imidazol-2-yl)-furan-2-yl]phenylamine (Amifuraline), a promising reversible and selective peripheral MAO-A inhibitor” (J Med Chem, 2006).

Molecules are shown by their SMILES.

The target in one series is T1, Monoamine oxidase (Rattus norvegicus, UniProt P19643+P21396).
T1 sequence (P19643 whole entry): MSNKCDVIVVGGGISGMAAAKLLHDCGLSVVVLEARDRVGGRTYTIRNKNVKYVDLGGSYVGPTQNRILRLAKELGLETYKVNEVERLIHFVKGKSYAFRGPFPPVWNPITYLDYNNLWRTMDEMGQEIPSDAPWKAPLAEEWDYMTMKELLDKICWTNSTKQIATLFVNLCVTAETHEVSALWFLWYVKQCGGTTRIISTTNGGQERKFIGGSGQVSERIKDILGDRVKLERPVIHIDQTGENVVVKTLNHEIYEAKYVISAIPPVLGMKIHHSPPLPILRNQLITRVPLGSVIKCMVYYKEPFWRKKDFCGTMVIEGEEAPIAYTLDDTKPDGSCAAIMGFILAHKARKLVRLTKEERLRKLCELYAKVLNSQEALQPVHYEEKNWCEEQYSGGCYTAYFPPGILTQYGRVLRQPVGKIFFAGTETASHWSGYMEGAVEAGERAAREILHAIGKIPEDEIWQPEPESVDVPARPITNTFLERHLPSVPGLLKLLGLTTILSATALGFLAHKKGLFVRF
T1 sequence (P21396 whole entry): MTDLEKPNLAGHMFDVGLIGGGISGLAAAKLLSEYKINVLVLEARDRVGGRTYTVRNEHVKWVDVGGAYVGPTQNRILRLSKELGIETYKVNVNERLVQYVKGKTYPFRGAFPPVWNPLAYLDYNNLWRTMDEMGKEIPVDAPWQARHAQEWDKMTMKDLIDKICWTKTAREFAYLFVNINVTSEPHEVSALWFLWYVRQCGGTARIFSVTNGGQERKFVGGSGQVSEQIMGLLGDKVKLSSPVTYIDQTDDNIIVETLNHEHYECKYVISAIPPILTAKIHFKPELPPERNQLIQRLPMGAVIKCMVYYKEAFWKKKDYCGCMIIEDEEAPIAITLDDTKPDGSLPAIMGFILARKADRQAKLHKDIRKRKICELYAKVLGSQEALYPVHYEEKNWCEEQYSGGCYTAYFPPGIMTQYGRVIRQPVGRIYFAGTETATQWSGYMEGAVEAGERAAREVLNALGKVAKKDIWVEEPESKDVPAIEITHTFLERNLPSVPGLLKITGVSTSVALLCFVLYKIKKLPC
The experiment in a line: Binding affinity to I2-IBS, imidazoline binding site of MAO. The class given is functional.

The target in series [1] is T2, Amine oxidase [flavin-containing] A (Rattus norvegicus, UniProt P21396).
T2 sequence (P21396 whole entry): T1 sequence (P21396 whole entry)
The experiment in a line: Inhibition of MAO-A in rat liver assessed as inhibition of [14C]5-HT oxidation. Format: functional. In a few lines:
(§1)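 Rat liver homogenized in 50 mM sodium phosphate, pH 7.5, with protease inhibitors, then filtered. 10-20 µg crude protein incubated 20 min at 37 °C with the test compound across increasing concentrations. MAO-A substrate: 200 µM [14C]5-HT. MAO-B substrate: 20 µM [14C]PEA plus 0.1 µM clorgyline. Stopped with 4 N HCl; product extracted into ethyl acetate/toluene and counted by scintillation. IC50 taken from sigmoid curves; three experiments.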

For series [2], the target named is T3, Amine oxidase [flavin-containing] B (Rattus norvegicus, UniProt P19643).
T3 sequence (P19643 whole entry): T1 sequence (P19643 whole entry)
The experiment in a line: Decrease in MAO-B activity in Sprague-Dawley rat brain at 50 mg/kg, ip. Particulars: in vivo; call rule not given here. Format: functional, organism-based. Also noted: dose 50 mg/kg, route intraperitoneal. In a few lines: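 Male Sprague Dawley rats (~250 g), four per group, got three ip doses of 50 mg/kg (10 mg/mL in saline or DMSO/saline), 20 h, 4 h 30 min and 1 h 30 min before sacrifice. Brain was stored at -80 °C and homogenized in 50 mM phosphate, pH 7.5. Homogenate was incubated 20 min at 37 °C with 20 µM [14C]PEA plus 0.1 µM clorgyline. Extracted product was scintillation-counted and compared with vehicle.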

Series [3] concerns the target T2, Amine oxidase [flavin-containing] A. The experiment in a line: Inhibition of MAO-A in rat liver assessed as decrease in [14C]5-HT oxidation at 10 uM after 20 mins relative to control. The class given is functional. Particulars: read-out: Activity. In a few lines: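 Rat liver homogenate (0.5 mg/mL) in 50 mM phosphate, pH 7.4, incubated 20 min at 37 °C with 10 µM compound or vehicle. MAO-A activity read with 200 µM [14C]serotonin, before and after washing (40 000 g centrifugation, buffer wash, resuspension). Expressed as percent of unwashed vehicle-treated homogenate; duplicate experiments.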

Series [4] has the same target. The experiment in a line: Residual activity at MAO-A in Sprague-Dawley rat liver at 50 mg/kg, ip. The class given is functional, organism-based. Also noted: dose 50 mg/kg, route intraperitoneal. The conditions noted are these: read-out: Activity. In a few lines:
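Male Sprague Dawley rats (about 250 g) received three i.p. injections of 50 mg/kg (10 mg/mL in DMSO/saline or saline) or vehicle, given 20 h, 4 h 30 min and 1 h 30 min before sacrifice. Four rats per group; three per vehicle control. Frozen liver homogenate assayed for MAO-A with 200 µM [14C]5-HT. Expressed relative to vehicle-treated animals.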

In series [5] the target is T3, Amine oxidase [flavin-containing] B. The series is described as follows: Inhibition of MAO-B in rat liver assessed as inhibition of [14C]PEA oxidation in presence of 0.1 uM clorgyline. The class given is functional. In a few lines: as §1

Regarding `C1=C(C2=NCCN2)CCc2ccccc21`, the “Log Ki” value on Monoamine oxidase is -7.95.

`c1ccc(-c2ccc(C3=NCCN3)cn2)cc1`: the IC50 in series [1] is 1800 nM. For the same compound, the Activity result in series [2] is reported as “Active”. The inhibition at 10 µM in series [3] came to 53%.

`OCc1ccc(-c2ccc(C3=NCCN3)o2)cc1`: the IC50 in series [1] came to 1200 nM. Besides, the inhibition at 10 µM in series [3] was determined as 79%.

For `c1ccc([C@H]2O[C@@H]2C2=NCCN2)cc1` (relative stereo), the “Log Ki” value at Monoamine oxidase was -7.55.

Consider `Nc1cccc(-c2ccc(C3=NCCN3)o2)c1` [AMIFURALINE], for which the IC50 in series [1] came to 600 nM; in series [5], 19100 nM. In series [4], the activity at 50 mg/kg is 36%. In addition, in series [3], the inhibition at 10 µM was found to be 85%.

Consider `c1ccc(-c2ccc(C3=NCCN3)o2)cc1` [FURALINE], for which the “Log Ki” value on Monoamine oxidase is on record as -7.68.

For the compound `C(=C\c1ccccc1)/C1=NCCN1` [TRACIZOLINE], at Monoamine oxidase, the “Log Ki” value is -8.72.
